Test results reported in PMC12082725 (Journal of Enzyme Inhibition and Medicinal Chemistry, 2025).
Read-outs that look alike come from different tables or passages of the source.

Key:
NP NTD = details: read-out: Kd, NP NTD; via bio-layer interferometry assay; ref [28]; cited from earlier work
[1] = target: SARS-CoV-2 NP-RNA interaction (Severe acute respiratory syndrome coronavirus 2, UniProt P0DTC9); assay: biochemical; type: biochemical; details: for inhibition rate of the NP-RNA interaction: compound at 50 μM
SARS-CoV-2 NP NTD = SARS-CoV-2 NP NTD (Severe acute respiratory syndrome coronavirus 2, UniProt P0DTC9); assay: BLI binding of compounds to NP NTD; details: NP NTD (residues 44 to 174)
SARS-CoV-2 NP = SARS-CoV-2 NP (Severe acute respiratory syndrome coronavirus 2, UniProt P0DTC9); assay: BLI binding of compounds to full-length NP
Procedure, shortened: (§1)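 Target was recombinant E. coli-expressed SARS-CoV-2 NP, either CTD or full-length (1–419). Protein at 0.39 mg/ml was biotinylated for 30 min at RT, then loaded at 100 μg/ml onto streptavidin sensors for 20 min. After a 60 s baseline, increasing test compound concentrations gave 120 s association and 300 s dissociation. Run in PBS/0.01% Tween-20 at 30 °C; double-reference subtracted; KD from a global 1:1 Langmuir fit.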

[2] = target: RNA-induced LLPS of the NP (Severe acute respiratory syndrome coronavirus 2, UniProt P0DTC9); type: biochemical, SARS-CoV-2
SARS-CoV-2 NP CTD = SARS-CoV-2 NP CTD (Severe acute respiratory syndrome coronavirus 2, UniProt P0DTC9); assay: BLI binding of compounds to NP CTD
Procedure, shortened: as §1

## Cc1ccc(C(=O)Nc2ccc(S(=O)(=O)O)c3cc(S(=O)(=O)O)cc(S(=O)(=O)O)c23)cc1NC(=O)c1cccc(NC(=O)Nc2cccc(C(=O)Nc3cc(C(=O)Nc4ccc(S(=O)(=O)O)c5cc(S(=O)(=O)O)cc(S(=O)(=O)O)c45)ccc3C)c2)c1 [suramin]
NP NTD
  Kd: 2.74 µM

## CCOC(=O)c1c(CSc2ccccc2)n(C)c2cc(Br)c(O)c(CN(C)C)c12 [umifenovir]
[1]; HTRF, 50 μM
  inhibitory effect on NP-RNA interaction (in words): no inhibitory effect

## O=C(O)c1cc(O)c2c(c1)[C@H]([C@H]1c3cc(C(=O)O)cc(O)c3C(=O)c3c(O[C@@H]4O[C@H](CO)[C@@H](O)[C@H](O)[C@H]4O)cccc31)c1cccc(O[C@@H]3O[C@H](CO)[C@@H](O)[C@H](O)[C@H]3O)c1C2=O [sennoside A]
SARS-CoV-2 NP NTD
  binding to NP NTD: neither sennoside A nor sennoside B bound
[1]
  IC50: 3.17 ± 0.39 µM
[1]; HTRF
  inhibition rate of the NP-RNA interaction: exceeding 98%
SARS-CoV-2 NP
  Kd: 0.962 ± 0.019 µM
[2]
  inhibition of RNA-induced LLPS of the NP: relatively weaker activity
SARS-CoV-2 NP CTD
  Kd: 1.82 ± 0.03 µM

## CC(C)[N+]1(C)[C@@H]2CC[C@H]1C[C@@H](OC(=O)C(CO)c1ccccc1)C2 (some centres unmarked) [ipratropium bromide]
[1]; HTRF, 50 μM
  inhibitory effect on NP-RNA interaction (in words): neither compound affected

## O=C(O)c1cc(O)c2c(c1)[C@@H]([C@H]1c3cc(C(=O)O)cc(O)c3C(=O)c3c(O[C@@H]4O[C@H](CO)[C@@H](O)[C@H](O)[C@H]4O)cccc31)c1cccc(O[C@@H]3O[C@H](CO)[C@@H](O)[C@H](O)[C@H]3O)c1C2=O [sennoside B]
SARS-CoV-2 NP NTD
  binding to NP NTD: neither sennoside A nor sennoside B bound
[1]
  IC50: 1.05 ± 0.23 µM
[1]; HTRF
  inhibition rate of the NP-RNA interaction: exceeding 98%
SARS-CoV-2 NP
  Kd: 0.765 ± 0.012 µM
[2]
  inhibition of RNA-induced LLPS of the NP: significantly inhibited
SARS-CoV-2 NP CTD
  Kd: 0.529 ± 0.016 µM

## COc1ccc(CC(C)NCC(O)c2ccc(O)c(NC=O)c2)cc1 (centres unmarked) [formoterol]
[1]; HTRF, 50 μM
  inhibitory effect on NP-RNA interaction (in words): neither compound affected

## COc1ccc2cc([C@H](C)C(=O)O)ccc2c1 [naproxen]
[1]
  inhibitory effect on NP-RNA interaction (in words): did not inhibit
